Values after ≈ are worked out from the molar mass of the structure shown. Active and inactive are the calls of the source. The calls are words filed in the database; no cut-off is given here.
Assays:
[1] = target: T1, Cell division protein FtsZ (Mycobacterium tuberculosis) (UniProt P9WN95); assay: Inhibition of Mycobacterium tuberculosis FtsZ polymerization expressed in Escherichia coli BL21 (DE3) using GTP as substrate by spectrofluorimetric analysis
T1 sequence (whole entry): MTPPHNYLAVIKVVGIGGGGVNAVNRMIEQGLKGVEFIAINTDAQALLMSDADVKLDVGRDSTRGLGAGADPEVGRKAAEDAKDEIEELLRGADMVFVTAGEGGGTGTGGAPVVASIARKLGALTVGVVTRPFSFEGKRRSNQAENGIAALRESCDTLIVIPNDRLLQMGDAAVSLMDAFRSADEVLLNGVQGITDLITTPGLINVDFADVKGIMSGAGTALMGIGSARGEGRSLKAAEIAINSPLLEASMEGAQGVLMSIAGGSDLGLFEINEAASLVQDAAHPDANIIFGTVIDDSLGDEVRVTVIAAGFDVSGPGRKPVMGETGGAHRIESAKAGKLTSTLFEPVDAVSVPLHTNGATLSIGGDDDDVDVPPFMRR

[2] = test system: Mycobacterium tuberculosis; assay: […]; format: functional
Outline: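 Strains were grown at 37 °C in 7H9 Middlebrook broth with 10% OADC, 0.05% Tween and 0.2% glycerol. Compounds were dissolved in DMSO and serially diluted 2-fold, then bacteria were added. Plates were incubated 6 days at 37 °C, then 24 h more with Alamar Blue. MIC was the lowest concentration (μg/mL) that prevented the colour change. Run in triplicate.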

[3] = test system: Vero; assay: Cytotoxicity against Vero cells after 3 days by Alamar Blue assay; format: cell-based; conditions: Chlorocebus sabaeus, 72 h
Outline: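 Vero (African green monkey kidney epithelial) cells were grown without CO₂ in L15 with antibiotics and heat-inactivated calf serum. Cells in medium with 2X Alamar Blue were added at 1.3×10^4 cells/well to 2-fold serial drug dilutions. Plates were incubated 3 days at 37 °C, and IC50 was calculated per the manufacturer's directions.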

[4] = target: T1, Cell division protein FtsZ (Mycobacterium tuberculosis); assay: Inhibition of Mycobacterium tuberculosis FtsZ polymerization expressed in Escherichia coli BL21 (DE3) using GTP as substrate assessed as reduction in density and population of FtsZ polymers at 40 to 80 uM by transmission electron microscopy
Outline: (§1)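 His-tagged Mtb FtsZ (pET15b, BL21(DE3), Ni-NTA purified) at 5 µM in 50 mM MES, 5 mM MgCl₂, 100 mM KCl, pH 6.5 was preincubated 15 min on ice with 40 or 80 µM compound (ethanol stock). GTP was added to 25 µM and samples were held at 37 °C for 30 min, then diluted 2×, stained with 1% uranyl acetate, and imaged by TEM.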

[5] = target: T1, Cell division protein FtsZ (Mycobacterium tuberculosis); assay: Inhibition of Mycobacterium tuberculosis FtsZ polymerization expressed in Escherichia coli BL21 (DE3) using GTP as substrate assessed as disassembly of FtsZ at 40 to 80 uM by transmission electron microscopy
Outline: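 His-tagged Mtb FtsZ (pET15b, BL21(DE3), Ni-NTA purified, Bradford-quantified) at 5 µM in 50 mM MES, 5 mM MgCl₂, 100 mM KCl, pH 6.5 was polymerized with 25 µM GTP at 37 °C for 30 min. Compound (40 or 80 µM, ethanol stock) was then added for 5 min more. Samples were diluted 2×, negatively stained with 1% uranyl acetate, and imaged by TEM.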

[6] = target: T1, Cell division protein FtsZ (Mycobacterium tuberculosis); assay: Inhibition of Mycobacterium tuberculosis FtsZ polymerization expressed in Escherichia coli BL21 (DE3) using GTP as substrate assessed as reduction in aggregate formation at 40 to 80 uM by transmission electron microscopy; outline: as §1
[7] = target: T1, Cell division protein FtsZ (Mycobacterium tuberculosis); assay: Inhibition of Mycobacterium tuberculosis FtsZ polymerization expressed in Escherichia coli BL21 (DE3) using GTP as substrate assessed as reduction in protofilaments at 40 to 80 uM by transmission electron microscopy; outline: as §1

Row | SMILES | inhibition [1] | MIC ([2]; H37Rv, 144 h) [µg/mL] | IC50 [3] [µg/mL] | inhibition [4] | MIC ([2]; W210, 144 h) [µg/mL] | inhibition [5] | inhibition [6] | inhibition [7]
1 | CN(C)c1cc2[nH]c(C3CCCCC3)nc2cc1NC(=O)OCC(F)(F)F | Dose-dependent effect | 0.63 (≈ 1.64 µM) | > 100 | – | – | – | – | –
2 | CCCCOC(=O)Nc1cc2nc(C3CCCCC3)[nH]c2cc1N(C)C | Dose-dependent effect | 0.06 (≈ 0.167 µM) | > 100 | Active | 0.06 (≈ 0.167 µM) | Active | Active | Active
3 | CCc1ccc(C(=O)Nc2cc3nc(C4CCCCC4)[nH]c3cc2N(C)C)cc1 | Dose-dependent effect | 0.16 (≈ 0.41 µM) | > 100 | – | 0.16 (≈ 0.41 µM) | – | – | –
4 | CCCC(C)OC(=O)Nc1cc2nc(C3CCCCC3)[nH]c2cc1N(CC)CC (stereo unspecified) | – | > 50 | > 100 | – | – | – | – | –
5 | COc1ccc(C(=O)Nc2cc3nc(C4CCCCC4)[nH]c3cc2N2CCCC2)cc1 | – | 6.25 (≈ 14.9 µM) | > 100 | – | – | – | – | –
6 | CCCCOC(=O)Nc1cc2nc(C3CCCCC3)[nH]c2cc1N(C)CCN(C)C | – | > 100 | > 100 | – | – | – | – | –

— ChEMBL document CHEMBL3124890, “SAR studies on trisubstituted benzimidazoles as inhibitors of Mtb FtsZ for the development of novel antitubercular agents” (J Med Chem, 2013)
